Experimental data as given in ChEMBL document CHEMBL2150881, “JD-5006 and JD-5037: peripherally restricted (PR) cannabinoid-1 receptor blockers related to SLV-319 (Ibipinabant) as metabolic disorder therapeutics devoid of CNS liabilities” (Bioorg Med Chem Lett, 2012).
Activity calls are given as the source filed them. The calls are words filed in the database; no cut-off is given here.

What was measured:
Cannabinoid receptor 1 [1] = target: T1, Cannabinoid receptor 1 (Homo sapiens, UniProt P21554); experiment: Displacement of 3[H]ligand from recombinant human CB1 receptor
How it was run: (§1)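 Radioligand displacement from human recombinant CB1 and CB2 protein by a [³H] ligand. Initial screen at two concentrations in duplicate, with values >100 nM estimated. Percent inhibition read at 100 nM. IC₅₀ taken from four-point concentration curves run in duplicate.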

Cannabinoid receptor 2 = Cannabinoid receptor 2 (Homo sapiens, UniProt P34972); experiment: Displacement of 3[H]ligand from recombinant human CB2 receptor; how it was run: as §1
[2] = (§2) Apparent permeability from basolateral to apical side in MDR expressing MDCK cells by LC-MS-MS analysis; type: ADME, cell-based, Canis lupus familiaris; conditions: dog, MDCK-MDR1
How it was run: (§3)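 Permeability measured across MDR-MDCK kidney cell monolayers, giving apparent permeability (Papp) in the apical-to-basolateral and basolateral-to-apical directions.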

[3] = (§4) Apparent permeability from apical to basolateral side in MDR expressing MDCK cells by LC-MS-MS analysis; type: ADME, cell-based, Canis lupus familiaris; conditions: dog, MDCK-MDR1; how it was run: as §3
Mus musculus [4] = experiment: Antidyslipidemic activity in DIO mouse model assessed as reduction in terminal fasting triglyceride level at 3 to 30 mg/kg, po for 21 days; type: functional; parameters: scale not given: the % may be the effect or the level left; conditions: dose mg/kg 3-30
How it was run: (§5)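 Diet-induced obese mice dosed orally at 3, 10 and 30 mg/kg for 21 days alongside vehicle controls. Plasma triglycerides, ALT and terminal liver weight were measured at the end of dosing. p-values were given for each dose.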

Mus musculus [5] = experiment: Antidyslipidemic activity in DIO mouse model assessed as reduction in terminal liver weight at 3 to 30 mg/kg, po for 21 days; type: functional; parameters: scale not given: the % may be the effect or the level left; conditions: dose mg/kg 3-30; how it was run: as §5
Mus musculus [6] = experiment: Antidyslipidemic activity in DIO mouse model assessed as reduction in terminal ALT level at 3 to 30 mg/kg, po for 21 days; type: functional; parameters: scale not given: the % may be the effect or the level left; conditions: dose mg/kg 3-30; how it was run: as §5
Cannabinoid receptor 1 [7] = target: T1, Cannabinoid receptor 1; experiment: Inverse agonist activity against CB1 receptor expressed in human CHO cells assessed as effect on forskolin-stimulated cAMP level; type: functional, cell-based
[8] = Plasma concentration in chow fed mouse at 20 mg/kg, po for 3 days measured after 1 hr post last dose; type: ADME, organism-based; parameters: dose 20 mg/kg, route oral
How it was run: (§6)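 Chow-fed mice were dosed orally at 100 or 20 mg/kg for 3 consecutive days. Plasma and brain were taken 1 h after the last dose. Proteins were precipitated with 3× volume ice-cold acetonitrile containing internal standard, then centrifuged 15 min at 4 °C. Analysis by LC/MS/MS against calibrators in plasma or brain homogenate (1000 to 1.6 nM). Brain is given as ng/gm and also as % of plasma.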

[9] = Drug uptake in chow fed mouse brain at 20 mg/kg, po for 3 days measured after 1 hr post last dose; type: ADME, organism-based; parameters: dose 20 mg/kg, route oral; conditions: read-out: Drug uptake; how it was run: as §6
Mus musculus [10] = experiment: In vivo receptor occupancy at CB1 receptor in mouse hippocampus assessed as inhibition of [3H]SR141716A binding at 3 mg/kg, po for 3 days measured after 1 hr post last dose; type: functional
How it was run: (§7)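 Chow-fed mice dosed orally once daily at 3 or 30 mg/kg for 3 consecutive days, killed 1 h after the last dose. [3H]SR141716A was given by lateral tail-vein injection 30 min before euthanasia. Hippocampus, cerebellum and brain stem (reference region) were scintillation-counted as DPM/mg. Binding potential = (receptor − reference)/reference. Occupancy (%) = 100 × (vehicle BP − drug BP)/vehicle BP. 5 animals per dose.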

Mus musculus [11] = experiment: In vivo receptor occupancy at CB1 receptor in mouse hippocampus assessed as inhibition of [3H]SR141716A binding at 30 mg/kg, po for 3 days measured after 1 hr post last dose; type: functional; how it was run: as §7
Mus musculus [12] = experiment: In vivo receptor occupancy at CB1 receptor in mouse cerebellum assessed as inhibition of [3H]SR141716A binding at 3 mg/kg, po for 3 days measured after 1 hr post last dose; type: functional; how it was run: as §7
Mus musculus [13] = experiment: Antidiabetic activity in high fat diet-fed diabetes mouse model assessed as reduction in glucose level at 20 mg/kg for 7 days by glucose tolerance test; type: functional, organism-based; parameters: dose 20 mg/kg
How it was run: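 Mice kept on high-fat diet for 14 weeks were given 20 mg/kg PO for seven days. They were then challenged with glucose at 2 g/kg body weight, and glucose elimination was followed.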

Mus musculus [14] = experiment: Antidiabetic activity in high fat diet-fed diabetes mouse model assessed as […] in insulin sensitivity at 20 mg/kg for 7 days by glucose tolerance test; type: functional, organism-based; parameters: dose 20 mg/kg
[15] = target: Cannabinoid receptor 1 (Mus musculus) (UniProt P47746); conditions: Cerebellum, 30 mg/kg
MDCK [16] = experiment: as §2; type: ADME, cell-based, Canis lupus familiaris; conditions: dog, mdck; how it was run: as §3
MDCK [17] = experiment: as §4; type: ADME, cell-based, Canis lupus familiaris; conditions: dog, mdck; how it was run: as §3
MDCK [18] = experiment: Efflux ratio of permeability from […] in MDR expressing MDCK cells; type: ADME, cell-based, Canis lupus familiaris; conditions: dog, mdck
Mus musculus [19] = experiment: Antidyslipidemic activity in DIO mouse model assessed as reduction in terminal fasting triglyceride level at 3 mg/kg, po for 21 days; type: functional; parameters: scale not given: the % may be the effect or the level left; how it was run: as §5
Mus musculus [20] = experiment: Antidyslipidemic activity in DIO mouse model assessed as reduction in terminal fasting triglyceride level at 30 mg/kg, po for 21 days; type: functional; parameters: scale not given: the % may be the effect or the level left; how it was run: as §5

T1 sequence (P21554 whole entry): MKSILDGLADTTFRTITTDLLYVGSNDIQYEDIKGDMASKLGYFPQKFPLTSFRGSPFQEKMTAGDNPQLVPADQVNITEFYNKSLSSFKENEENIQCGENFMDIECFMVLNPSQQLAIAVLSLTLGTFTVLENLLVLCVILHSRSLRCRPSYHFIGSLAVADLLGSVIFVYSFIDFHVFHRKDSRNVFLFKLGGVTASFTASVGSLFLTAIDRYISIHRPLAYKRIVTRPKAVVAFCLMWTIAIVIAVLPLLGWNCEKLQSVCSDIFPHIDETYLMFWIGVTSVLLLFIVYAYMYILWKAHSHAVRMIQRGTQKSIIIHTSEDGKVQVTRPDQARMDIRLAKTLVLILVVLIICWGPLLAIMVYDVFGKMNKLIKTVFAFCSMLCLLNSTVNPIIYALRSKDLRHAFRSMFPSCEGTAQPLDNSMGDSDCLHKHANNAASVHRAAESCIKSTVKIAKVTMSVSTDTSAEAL
Chain of Cannabinoid receptor 1 (Mus musculus) (P47746 whole entry): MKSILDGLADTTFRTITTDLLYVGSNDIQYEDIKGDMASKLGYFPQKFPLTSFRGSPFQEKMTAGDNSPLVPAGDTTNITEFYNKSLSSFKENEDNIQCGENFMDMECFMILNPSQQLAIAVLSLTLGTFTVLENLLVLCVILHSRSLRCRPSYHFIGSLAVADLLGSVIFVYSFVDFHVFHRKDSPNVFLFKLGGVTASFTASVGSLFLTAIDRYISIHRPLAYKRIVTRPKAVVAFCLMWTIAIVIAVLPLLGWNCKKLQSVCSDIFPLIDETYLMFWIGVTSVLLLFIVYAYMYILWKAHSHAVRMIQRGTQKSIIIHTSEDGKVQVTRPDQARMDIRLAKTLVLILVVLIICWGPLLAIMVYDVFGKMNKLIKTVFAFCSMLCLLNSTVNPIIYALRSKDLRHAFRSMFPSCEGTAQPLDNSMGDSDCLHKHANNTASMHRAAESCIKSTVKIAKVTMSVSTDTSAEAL
Chain of Cannabinoid receptor 2 (P34972 whole entry): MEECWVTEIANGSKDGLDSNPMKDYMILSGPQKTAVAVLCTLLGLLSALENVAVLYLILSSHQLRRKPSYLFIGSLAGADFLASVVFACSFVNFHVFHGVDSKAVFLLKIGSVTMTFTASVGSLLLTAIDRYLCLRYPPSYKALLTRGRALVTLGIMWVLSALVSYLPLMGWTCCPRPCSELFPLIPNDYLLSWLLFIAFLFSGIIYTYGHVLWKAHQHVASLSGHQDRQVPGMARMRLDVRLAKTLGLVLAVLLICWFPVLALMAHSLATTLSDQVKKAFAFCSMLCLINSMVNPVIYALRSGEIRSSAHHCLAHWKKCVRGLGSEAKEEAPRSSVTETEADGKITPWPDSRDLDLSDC

Row | Structure (SMILES) | IC50 (Cannabinoid receptor 1 [1]) | IC50 (Cannabinoid receptor 2) | Activity (Mus musculus [5]) | Activity (Mus musculus [6]) | Occ (Mus musculus [10]) | Occ (Mus musculus [11]) | Occ (Mus musculus [12]) | Activity (Mus musculus [13]) | Activity (Mus musculus [14]) | Occ [15] | further results
1 | NC(=O)CN/C(=N\S(=O)(=O)c1ccc(Cl)cc1)N1CC(c2ccccc2)C(c2ccc(Cl)cc2)=N1 (racemic) [listing 1 of 2 here] | 18 nM | 5000 nM | 17% | 49% | – | – | – | – | – | – | Papp B→A [2]: 60.5 ×10⁻⁶ cm/s; Papp A→B [3]: 1.8 ×10⁻⁶ cm/s; Activity (Mus musculus [4]): 26%; IC50 (Cannabinoid receptor 1 [7]): 18 nM
2 | Cc1c(C(=O)NN2CCCCC2)nn(-c2ccc(Cl)cc2Cl)c1-c1ccc(Cl)cc1 [RIMONABANT] | – | – | – | – | 10% | 100% | 12% | Active | Active | 87% | concentration at 1 h [8]: 1200 ng/mL; concentration at 1 h [9]: 1080 ng/g
3 | NC(=O)CN/C(=N\S(=O)(=O)c1ccc(Cl)cc1)N1CC(c2ccccc2)C(c2ccc(Cl)cc2)=N1 (racemic) [listing 2 of 2 here] | – | – | – | – | – | – | – | Active | Active | – | –
4 | NC(=O)CNC(=O)CN/C(=N\S(=O)(=O)c1ccc(Cl)cc1)N1CC(c2ccccc2)C(c2ccc(Cl)cc2)=N1 (stereo unspecified) | 25 nM | > 5000 nM | – | – | – | – | – | – | – | – | Papp (MDCK [16]): 22.3 ×10⁻⁶ cm/s; Papp (MDCK [17]): 0.2 ucm/s; Ratio (MDCK [18]): 112
5 | CN/C(=N\S(=O)(=O)c1ccc(Cl)cc1)N1CC(c2ccccc2)C(c2ccc(Cl)cc2)=N1 (racemic) [RAC-IBIPINABANT] | – | – | 25% | 56% | 15% | 100% | 15% | – | – | 102% | Activity (Mus musculus [19]): 22%; Activity (Mus musculus [20]): 19%
